In ChEMBL document CHEMBL2331226, “Antiproliferative and antiplasmodial dimeric phloroglucinols from Mallotus oppositifolius from the Madagascar Dry Forest (1)” (J Nat Prod, 2013):
Activity calls are given as the source filed them. The calls are words filed in the database; no cut-off is given here.

Experiments:
[1] = system: Plasmodium falciparum; experiment: Gametocytocidal antimalarial activity against chloroquine-sensitive Plasmodium falciparum NF54 late gametocyte stage after 72 hrs by alamar blue assay; assay type: functional, organism-based; conditions: NF54, 72 h
How it was run: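 Stage V gametocytes came from NF54 cultures kept at 37 °C in 5% O2, 5% CO2 and […]. Asexual stages were cleared with 5% sorbitol for four days from day 9, and gametocytes were purified on day 13 over NycoPrep 1.077. 30,000–50,000 gametocytes per well were incubated with drug for 72 h in low O2. AlamarBlue was then added for 24 h (ex 540/em 585 nm). IC50 from dose-response fit; two independent determinations in duplicate, ± S.E.M.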

[2] = system: A2780; experiment: Cytotoxicity against human A2780 cells; assay type: functional, cell-based
[3] = system: Plasmodium falciparum; experiment: Cytocidal antimalarial activity against drug-sensitive Plasmodium falciparum HB3 intraerythrocytic stage; assay type: functional; conditions: read-out: LD50 (the source's name)
How it was run: (§1)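 Killing of intraerythrocytic stages measured by a rapid cytocidal assay, per an earlier report. LD50 values are the mean of three replicate determinations ± S.E.M.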

[4] = system: Plasmodium falciparum; experiment: Antimalarial activity against chloroquine-sensitive Plasmodium falciparum NF54 early gametocyte stage assessed as reduction in occurrence of asexual intraerythrocytic stages after 13 days at 0.76 uM by microscopy; assay type: functional, organism-based
How it was run: (§2)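 NF54 cultures at 0.75% parasitemia and 1% hematocrit were grown 13 days with or without drug in 24-well plates, humidified, at 37 °C under low oxygen. Plain or drug-supplemented medium was replaced on days 4, 6, 8 and 9-12. On day 13, asexual and sexual parasitaemia were counted on Giemsa-stained smears. Controls were untreated and 0.5% DMSO vehicle. Two independent experiments.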

[5] = system: Plasmodium falciparum; experiment: Cytocidal antimalarial activity against chloroquine/mefloquine-resistant Plasmodium falciparum Dd2 intraerythrocytic stage; assay type: functional; conditions: read-out: LD50 (the source's name); how it was run: as §1
[6] = system: Plasmodium falciparum; experiment: Antimalarial activity against chloroquine/mefloquine-resistant Plasmodium falciparum Dd2 intraerythrocytic stage after 72 hrs by SYBR green I dye based assay; assay type: functional, organism-based; conditions: for IC50: Plasmodium falciparum, Dd2, 72 h
[7] = system: Plasmodium falciparum; experiment: Antimalarial activity against chloroquine-sensitive Plasmodium falciparum NF54 early gametocyte stage assessed as reduction in occurrence of gametocyte stages after 13 days at 0.76 uM by microscopy; assay type: functional; design: scale not given: the % may be the effect or the level left; how it was run: as §2
[8] = system: Plasmodium falciparum; experiment: Antimalarial activity against chloroquine-sensitive Plasmodium falciparum NF54 early gametocyte stage assessed as reduction in occurrence of asexual intraerythrocytic stages after 13 days at 0.14 uM by microscopy; assay type: functional, organism-based; how it was run: as §2
[9] = system: Plasmodium falciparum; experiment: Antimalarial activity against chloroquine-sensitive Plasmodium falciparum NF54 asexual stage after 72 hrs by alamar blue assay; assay type: functional, organism-based; conditions: NF54, 72 h
[10] = system: Plasmodium falciparum; experiment: Antimalarial activity against chloroquine-sensitive Plasmodium falciparum NF54 early gametocyte stage assessed as reduction in occurrence of gametocyte stages after 13 days at 0.14 uM by microscopy; assay type: functional, organism-based; how it was run: as §2

**Q.** With `C[C@H]1[C@H](OC(=O)CCC(=O)O)O[C@@H]2O[C@@]3(C)CC[C@H]4[C@H](C)CC[C@@H]1[C@@]24OO3` [ARTESUNATE] as the molecule, how does the IC50 [1] read?
**A.** 2.3 µM

**Q.** How did the IC50 [2] turn out when `COc1c(C)c(O)c(C(C)=O)c(O)c1Cc1c(O)c(C(C)=O)c(O)c(CC=C(C)C)c1OC` [MALLOTOJAPONIN B] was run?
**A.** 1.1 µM

**Q.** And the LC50 [3]?
**A.** 14.6 µM

**Q.** And the Activity [4]?
**A.** Active

**Q.** What about the LC50 [5] of the same molecule?
**A.** 6.7 µM

**Q.** And the IC100 [6]?
**A.** 44 µM

**Q.** What about the IC50 [6] of the same molecule?
**A.** 0.75 µM

**Q.** And the Activity [7]?
**A.** 80%

**Q.** `COc1c(CC=C(C)C)c(O)c(C(C)=O)c(O)c1Cc1c(O)c(C(C)=O)c(O)c(CC=C(C)C)c1OC` [MALLOTOJAPONIN C] was tested. Which Activity [8] did it give?
**A.** Active

**Q.** What about the IC50 [2] of the same molecule?
**A.** 1.3 µM

**Q.** And the LC50 [3]?
**A.** 0.81 µM

**Q.** And the IC50 [9]?
**A.** 0.07 µM

**Q.** And the IC50 [1]?
**A.** 3.6 µM

**Q.** What about the Activity [10] of the same molecule?
**A.** Active

**Q.** What about the LC50 [5] of the same molecule?
**A.** 0.8 µM

**Q.** What about the IC100 [6] of the same molecule?
**A.** 39 µM

**Q.** What about the IC50 [6] of the same molecule?
**A.** 0.14 µM
